Measurements: paper PMC5014453 (Molecular Therapy. Nucleic Acids, 2016)

How the values were obtained:
[1] = tested on: HBV (pUC18-HBV1.3 hydrodynamic injection); experiment: Anti-HBV assay in an acute hepatitis B mouse model; type: in vivo, BALB/c mice; details: acute hepatitis B mice, real-time PCR, n = 5; Tat-PNA-DR 5.05 mg/kg, 3TC 0.5 mg/kg
[2] = tested on: HBV DNA and RNA in HepG2.2.15 cells; experiment: Southern and northern blot of intracellular HBV DNA and RNA in HepG2.2.15 cells; type: cell-based, Hepatitis B virus; details: southern blot, 48 hours, 3TC 20 μmol/l
Summary of the method: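 HepG2.2.15 cells grown in DMEM with 10% FBS, penicillin and streptomycin at 37 °C, 5% CO2, then exposed to test compound; 3TC control at 20 μmol/l. Total RNA TRIzol-extracted, run on 1.5% formaldehyde agarose gel, HBV RNAs probed with the DIG probe also used for Southern blot; GAPDH DIG probe as internal control.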

[3] = tested on: HBV proteins in HepG2.2.15 cells; experiment: Western blot of intracellular HBV proteins in HepG2.2.15 cells; type: cell-based, Hepatitis B virus; details: HepG2.2.15 cell lysates, 3TC 20 μmol/l

Compound: Nc1ccn([C@@H]2CS[C@H](CO)O2)c(=O)n1 [3TC, lamivudine]
- average HBV DNA concentration in serum [1]: 1.2 × 10^4 copies/ml
- intracellular HBV DNA [2]: clearly inhibited the synthesis of HBV DNA
- intracellular HBV protein levels (HBsAg, HBV core protein, x protein, RT) [3]: did not affect the expression of any HBV viral proteins
